Columns and labels:
Mus musculus [1] = test: Antineuropathic pain activity in mouse chronic constriction injury model of neuropathic pain assessed as reversal of reduction in paw withdrawal threshold of ipsilateral hind paw at 3 umol/kg, po dosed on day 7 after sciatic nerve ligation and measured at 3 hrs; type: functional; parameters: scale not given: the % may be the effect or the level left
Procedure, shortened: (§1)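 Paw withdrawal threshold (g) measured at 1 h or 3 h after treatment, at day 7 (D7/BL) and at D0. % effect = [PWT at post-treatment time − PWT at D7/BL] / [PWT at D0 − PWT at D7/BL] × 100. Significance set at P<0.05. Procedures otherwise follow earlier work under IASP/NIH animal welfare guidelines.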

Adenosine receptor A3 [2] = target: T1, Adenosine receptor A3 (Homo sapiens, UniProt P0DMS8); test: Displacement of [125I]N6-(4-amino-3-iodobenzyl)adenosine-5'-N-methyl-uronamide from human adenosine A3 receptor stably expressed in CHO cell membrane by radioligand binding assay; type: cell membranes
T1 sequence (P0DMS8 whole entry): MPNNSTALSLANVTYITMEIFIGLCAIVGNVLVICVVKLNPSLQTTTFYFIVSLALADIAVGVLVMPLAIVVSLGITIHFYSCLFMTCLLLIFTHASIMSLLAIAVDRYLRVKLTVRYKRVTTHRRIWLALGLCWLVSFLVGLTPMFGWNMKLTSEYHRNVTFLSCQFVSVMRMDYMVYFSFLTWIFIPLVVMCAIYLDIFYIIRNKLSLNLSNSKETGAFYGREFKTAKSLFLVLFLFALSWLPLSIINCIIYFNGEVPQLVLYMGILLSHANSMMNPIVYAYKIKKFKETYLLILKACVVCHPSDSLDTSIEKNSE

[3] = target: T2, Adenosine receptor A1 (Homo sapiens) (UniProt P30542); test: Displacement of [3H]N6-R-phenylisopropyladenosine from human adenosine A1 receptor stably expressed in CHO cell membrane at 10 uM by radioligand binding assay; type: cell membranes
T2 sequence (whole entry): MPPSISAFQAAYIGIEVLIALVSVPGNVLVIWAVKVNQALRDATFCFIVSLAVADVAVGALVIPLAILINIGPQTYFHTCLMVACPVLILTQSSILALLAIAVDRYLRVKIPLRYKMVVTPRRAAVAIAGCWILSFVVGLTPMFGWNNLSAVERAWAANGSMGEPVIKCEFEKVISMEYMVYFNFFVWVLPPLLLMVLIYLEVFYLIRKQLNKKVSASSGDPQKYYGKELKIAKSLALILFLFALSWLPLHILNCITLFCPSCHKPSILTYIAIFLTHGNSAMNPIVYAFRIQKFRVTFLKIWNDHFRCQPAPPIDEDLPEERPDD

Mus musculus [4] = test: Induction of mechano-allodynia in mouse chronic constriction injury model of neuropathic pain assessed as paw withdrawal threshold on contralateral side at 3 umol/kg, po; type: organism-based; settings: in vivo
Adenosine receptor A2a [5] = target: T3, Adenosine receptor A2a (Homo sapiens, UniProt P29274); test: Displacement of [3H]2-[p(2-carboxyethyl)phenyl-ethylamino]-5'-N-ethylcarboxamido-adenosine from human adenosine A2A receptor stably expressed in HEK293 cell membrane at 10 uM by radioligand binding assay; type: cell membranes
T3 sequence (P29274 whole entry): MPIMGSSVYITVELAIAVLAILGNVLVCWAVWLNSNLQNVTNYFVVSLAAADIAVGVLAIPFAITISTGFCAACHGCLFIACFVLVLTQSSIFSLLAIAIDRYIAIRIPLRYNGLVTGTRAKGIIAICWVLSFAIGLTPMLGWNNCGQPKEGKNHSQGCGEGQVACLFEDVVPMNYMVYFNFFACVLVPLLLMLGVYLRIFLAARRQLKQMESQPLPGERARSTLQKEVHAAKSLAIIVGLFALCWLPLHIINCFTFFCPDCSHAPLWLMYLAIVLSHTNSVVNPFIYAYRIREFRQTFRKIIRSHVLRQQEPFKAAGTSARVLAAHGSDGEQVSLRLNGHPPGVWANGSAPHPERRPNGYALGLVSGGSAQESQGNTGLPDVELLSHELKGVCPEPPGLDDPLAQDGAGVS

Mus musculus [6] = test: Antineuropathic pain activity in mouse chronic constriction injury model of neuropathic pain assessed as reversal of reduction in paw withdrawal threshold of ipsilateral hind paw at 3 umol/kg, po dosed on day 7 after sciatic nerve ligation and measured at 1 hrs; type: functional; procedure, shortened: as §1
[7] = target: Translocator protein (Rattus norvegicus) (UniProt P16257); test: Displacement of [3H]flunitrazepam from rat brain benzodiazepine receptor TSPO incubated for […] by liquid scintillation counting method
Translocator protein (Rattus norvegicus), sequence (P16257 whole entry, looked up): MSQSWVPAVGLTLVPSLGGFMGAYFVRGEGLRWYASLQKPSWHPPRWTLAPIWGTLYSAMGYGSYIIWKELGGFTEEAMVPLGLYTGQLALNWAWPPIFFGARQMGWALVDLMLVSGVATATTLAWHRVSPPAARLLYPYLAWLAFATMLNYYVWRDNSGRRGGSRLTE

PC-12 = test: Displacement of [3H]DTG from rat sigma 2 receptor in PC12 cells incubated for 2 hrs by liquid scintillation counting method; type: cell-based; settings: dose or concentration not given here
Adenosine receptor A2a [8] = target: T3, Adenosine receptor A2a; test: Displacement of [3H]2-[p(2-carboxyethyl)phenyl-ethylamino]-5'-N-ethylcarboxamido-adenosine from human adenosine A2A receptor stably expressed in HEK293 cell membrane by radioligand binding assay; type: cell membranes
Homo sapiens = species on record: Homo sapiens; test: Selectivity ratio for human A3 adenosine receptor to human A2A adenosine receptor
[9] = target: Histamine H2 receptor (Homo sapiens) (UniProt P25021); test: Displacement of [3H]tiotidine from H2 histamine receptor (unknown origin) expressed in cells at 10 uM incubated for […] by scintillation counting method; type: cell-based
Histamine H2 receptor (Homo sapiens), sequence (P25021 whole entry): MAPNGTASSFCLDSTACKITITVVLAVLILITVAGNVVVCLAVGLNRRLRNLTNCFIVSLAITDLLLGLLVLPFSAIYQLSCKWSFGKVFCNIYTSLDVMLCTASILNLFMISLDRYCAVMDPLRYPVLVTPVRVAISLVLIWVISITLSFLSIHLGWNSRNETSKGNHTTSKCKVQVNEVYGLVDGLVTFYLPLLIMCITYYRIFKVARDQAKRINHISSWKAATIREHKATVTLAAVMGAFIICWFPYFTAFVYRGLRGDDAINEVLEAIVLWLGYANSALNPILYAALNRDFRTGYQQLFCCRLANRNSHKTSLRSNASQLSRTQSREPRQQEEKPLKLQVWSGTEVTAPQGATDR

Adenosine receptor A3 [10] = target: T4, Adenosine receptor A3 (Mus musculus, UniProt Q61618); test: Displacement of [125I]N6-(4-amino-3-iodobenzyl)adenosine-5'-N-methyl-uronamide from mouse adenosine A3 receptor stably expressed in CHO cell membrane by radioligand binding assay; type: cell membranes
T4 sequence (Q61618 whole entry): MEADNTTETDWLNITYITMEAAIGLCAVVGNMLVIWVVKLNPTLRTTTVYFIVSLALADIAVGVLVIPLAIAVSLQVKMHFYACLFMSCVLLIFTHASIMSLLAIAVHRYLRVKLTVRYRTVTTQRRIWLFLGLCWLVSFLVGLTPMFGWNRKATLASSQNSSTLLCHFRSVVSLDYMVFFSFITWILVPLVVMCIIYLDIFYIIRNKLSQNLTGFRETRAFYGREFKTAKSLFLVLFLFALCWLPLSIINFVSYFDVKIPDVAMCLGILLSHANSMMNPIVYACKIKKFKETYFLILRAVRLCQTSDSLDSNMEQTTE

| SMILES | Activity (Mus musculus [1]) [%] | Ki (Adenosine receptor A3 [2]) [nM] | inhibition [3] [%] | Activity (Mus musculus [4]) | inhibition (Adenosine receptor A2a [5]) [%] | Emax at 3 µmol/kg (Mus musculus [6]) [%] | inhibition [7] [%] | inhibition (PC-12) [%] | Ki (Adenosine receptor A2a [8]) [nM] | Selectivity ratio (Homo sapiens) | inhibition [9] [%] | Ki (Adenosine receptor A3 [10]) [nM] |
| --- | --- | --- | --- | --- | --- | --- | --- | --- | --- | --- | --- | --- |
| CNC(=O)[C@@]12C[C@@H]1[C@@H](n1cnc3c(NC)nc(-n4cc(-c5ccccn5)nn4)nc31)[C@H](O)[C@@H]2O | 21.1 | 1.84 | 29 | Non-toxic | 26 | 60.9 | – | – | – | – | – | – |
| CNC(=O)[C@@]12C[C@@H]1[C@@H](n1cnc3c(NC4CCC4)nc(N=[N+]=[N-])nc31)[C@H](O)[C@@H]2O | – | 0.85 | – | – | 46 | – | – | – | – | – | – | – |
| CNC(=O)[C@@]12C[C@@H]1[C@@H](n1cnc3c(NC)nc(-n4cc(-c5ccc(Br)s5)nn4)nc31)[C@H](O)[C@@H]2O | 13.5 | 0.58 | – | Non-toxic | 7 | 69.1 | – | – | – | – | – | – |
| CNC(=O)[C@@]12C[C@@H]1[C@@H](n1cnc3c(NC)nc(-n4cc(-c5ccccc5)nn4)nc31)[C@H](O)[C@@H]2O | 27.5 | 0.96 | – | Non-toxic | 35 | 77.4 | – | – | – | – | – | – |
| CNC(=O)[C@@]12C[C@@H]1[C@@H](n1cnc3c(NC)nc(N=[N+]=[N-])nc31)[C@H](O)[C@@H]2O | – | 0.54 | – | – | 1 | – | – | – | – | – | – | – |
| CNC(=O)[C@@]12C[C@@H]1[C@@H](n1cnc3c(NC)nc(-n4cc(-c5ccc(F)c(F)c5)nn4)nc31)[C@H](O)[C@@H]2O | 27 | 1.06 | – | Non-toxic | 39 | 75.2 | – | – | – | – | – | – |
| CNC(=O)[C@@]12C[C@@H]1[C@@H](n1cnc3c(NC)nc(-n4cc(-c5cc6ccccc6o5)nn4)nc31)[C@H](O)[C@@H]2O | 22.3 | 1.25 | 12 | Non-toxic | 40 | 74 | – | – | – | – | – | – |
| CNC(=O)[C@@]12C[C@@H]1[C@@H](n1cnc3c(NCCc4ccccc4)nc(-n4cc(-c5ccc(Cl)s5)nn4)nc31)[C@H](O)[C@@H]2O | 82.9 | 6.66 | 58 | Non-toxic | – | 94.1 | – | – | – | – | – | – |
| CNC(=O)[C@@]12C[C@@H]1[C@@H](n1cnc3c(NC)nc(-n4cc(-c5ccccc5Cl)nn4)nc31)[C@H](O)[C@@H]2O | 7.9 | 0.95 | – | Non-toxic | 31 | 69.1 | – | – | – | – | – | – |
| CNC(=O)[C@@]12C[C@@H]1[C@@H](n1cnc3c(NC)nc(-n4cc(-c5cnn(C)c5)nn4)nc31)[C@H](O)[C@@H]2O | 19.1 | 2.16 | 2 | Non-toxic | 1 | 82.5 | – | – | – | – | – | – |
| CCNc1nc(N=[N+]=[N-])nc2c1ncn2[C@H]1[C@H](O)[C@H](O)[C@]2(C(=O)NC)C[C@H]12 | – | 0.69 | – | – | 11 | – | – | – | – | – | – | – |
| CNC(=O)[C@@]12C[C@@H]1[C@@H](n1cnc3c(NC)nc(-n4cc(-c5ccc(Cl)s5)nn4)nc31)[C@H](O)[C@@H]2O | 8.4 | 0.73 | 27 | Non-toxic | 34 | 66.8 | 54 | 62 | – | – | – | – |
| CNC(=O)[C@@]12C[C@@H]1[C@@H](n1cnc3c(NC)nc(-n4cc(-c5cnccn5)nn4)nc31)[C@H](O)[C@@H]2O | 26.6 | 2.21 | 25 | Non-toxic | 8 | 76.6 | – | – | – | – | – | – |
| CNC(=O)[C@@]12C[C@@H]1[C@@H](n1cnc3c(NCc4cccc(Cl)c4)nc(N=[N+]=[N-])nc31)[C@H](O)[C@@H]2O | – | 1.08 | – | – | – | – | – | – | 2770 | – | – | – |
| CNC(=O)[C@@]12C[C@@H]1[C@@H](n1cnc3c(NCCc4ccccc4)nc(I)nc31)[C@H](O)[C@@H]2O | – | 0.91 | 68 | – | 42 | – | – | – | – | – | – | – |
| CNC(=O)[C@@]12CC1[C@@H](n1cnc3c(NC)nc(C#Cc4ccccc4)nc31)[C@H](O)[C@@H]2O (single isomer, unassigned) | – | – | – | – | – | – | – | – | – | > 3000 | – | – |
| CNC(=O)[C@@]12C[C@@H]1[C@@H](n1cnc3c(NC)nc(-n4cc(-c5ccco5)nn4)nc31)[C@H](O)[C@@H]2O | 21.1 | 0.96 | – | Non-toxic | 51 | 65.3 | – | 50 | – | – | 50 | – |
| CCNc1nc(-n2cc(-c3ccc(Cl)s3)nn2)nc2c1ncn2[C@H]1[C@H](O)[C@H](O)[C@]2(C(=O)NC)C[C@H]12 | 17.9 | 1.22 | – | Non-toxic | 32 | 84.9 | – | – | – | – | – | – |
| CNC(=O)[C@@]12C[C@@H]1[C@@H](n1cnc3c(NC4CCC4)nc(I)nc31)[C@H](O)[C@@H]2O | – | 1.53 | – | – | – | – | – | – | > 10000 | – | – | – |
| CNC(=O)[C@@]12C[C@@H]1[C@@H](n1cnc3c(NC4CCC4)nc(-n4cc(-c5ccc(Cl)s5)nn4)nc31)[C@H](O)[C@@H]2O | 85.2 | 7.05 | – | Non-toxic | – | 90.7 | – | – | – | – | – | – |
| CNC(=O)[C@@]12C[C@@H]1[C@@H](n1cnc3c(NCCc4ccccc4)nc(N=[N+]=[N-])nc31)[C@H](O)[C@@H]2O | – | 0.85 | 93 | – | – | – | – | – | 1110 | – | – | – |
| CNC(=O)[C@@]12C[C@@H]1[C@@H](n1cnc3c(NC)nc(-n4cc(-c5ncccn5)nn4)nc31)[C@H](O)[C@@H]2O | 36.2 | 3.48 | 14 | Non-toxic | 27 | 92.7 | – | – | – | – | – | 334 |
| CCNc1nc(I)nc2c1ncn2[C@H]1[C@H](O)[C@H](O)[C@]2(C(=O)NC)C[C@H]12 | – | 1.22 | – | – | 11 | – | – | – | – | – | – | – |
